One series has as its system Candida albicans. The experiment in a line: Antifungal activity against Candida albicans SC5314 after 24 hrs. Particulars: SC5314, 24 h. The series is classed as functional. In outline:
(§1)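 C. albicans SC5314 or S. cerevisiae BY4741a (S288C derivative) grown 12 h at 30 °C, 200 rpm in YPD. 3×10^4 cells seeded per well of a 96-well plate with 1:2 serial dilutions of compound (stocks in 20% v/v DMSO and medium). DMSO and medium served as controls. Growth was scored visually after 24 h at 30 °C. MIC was taken as the well before first growth. Run twice.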

The test system of series [1] is Schizosaccharomyces pombe. The experiment in a line: Antifungal activity against Schizosaccharomyces pombe after 24 hrs. The series is classed as functional. In outline: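 S. pombe NJ2 h⁻ (ura4-D18 leu1-32 ade6-M210 his7-366) precultured 12 h at 30 °C, 200 rpm in yeast extract broth (YE). 3×10^4 cells were exposed in 96-well plates to 1:2 serial dilutions of compound (stocks in 20% v/v DMSO and medium), with DMSO and medium controls. Growth was read visually at 24 h, 30 °C. MIC was the well preceding first visible growth. Duplicate experiments.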

A further series has as its system Saccharomyces cerevisiae. The experiment in a line: Antifungal activity against Saccharomyces cerevisiae BY4741a after 24 hrs. The series is classed as functional. In outline:
as §1

Series [2] can be described thus: Lipophilicity, log P of the compound. The class given is physicochemical. Particulars: octanol/water.

What is called MIC is the least concentration at which growth counts as inhibited. Broadly, the logP is the decadic logarithm of the partition coefficient of the neutral form, usually between octanol and water.

≈ marks a conversion by molar mass, not a printed value.

As for `CC1=[N+](CCCS(=O)(=O)[O-])c2ccccc2C1(C)C`, the MIC (against Candida albicans; in series [1]; in the series on Saccharomyces cerevisiae) was 1000 µg/mL (≈ 3.55 mM) in each case. In addition, the logP in series [2] was -4.33.

As for `CC1=[N+](C)c2ccccc2C1(C)C.[I-]`, the MIC against Candida albicans is 1000 µg/mL; in series [1], 500 µg/mL; with Saccharomyces cerevisiae it was 500 µg/mL. For the same compound, in series [2] (read-out: logP), the lipophilicity (logP) was -0.691.

As to `CC[N+]1=C(C)C(C)(C)c2ccccc21.[I-]`, the MIC in the series with Candida albicans is 1000 µg/mL; in series [1], 500 µg/mL; with Saccharomyces cerevisiae, 500 µg/mL. Further, in series [2] (read-out: logP), the logP was -0.315.

Take `CCC[N+]1=C(C)C(C)(C)c2ccccc21.[I-]`: the MIC against Candida albicans amounted to 1000 µg/mL; in series [1] it was 250 µg/mL; against Saccharomyces cerevisiae, 250 µg/mL. In series [2] (read-out: logP), the logP was 0.188.

As to `CCCC[N+]1=C(C)C(C)(C)c2ccccc21.[I-]`, the MIC in the series with Candida albicans turned out to be 1000 µg/mL; in series [1], 250 µg/mL; against Saccharomyces cerevisiae it was 250 µg/mL. For the same compound, the logP in series [2] (read-out: logP) worked out at 0.747.

As for `CCCCC[N+]1=C(C)C(C)(C)c2ccccc21.[I-]`, the MIC in the series on Candida albicans was 1000 µg/mL; in series [1], 125 µg/mL; against Saccharomyces cerevisiae, 250 µg/mL. Further, the logP in series [2] (read-out: logP) was 1.25.

In the case of `CCCCCC[N+]1=C(C)C(C)(C)c2ccccc21.[I-]`, the MIC amounted to 1000 µg/mL in the series on Candida albicans, 125 µg/mL in series [1] and 125 µg/mL in the series on Saccharomyces cerevisiae. The logP in series [2] (read-out: logP) was 1.76.

Turning to `CCCCCCC[N+]1=C(C)C(C)(C)c2ccccc21.[I-]`, the MIC against Candida albicans worked out at 1000 µg/mL; in series [1] it was 62.5 µg/mL; against Saccharomyces cerevisiae it was 125 µg/mL. Also, the logP in series [2] (read-out: logP) stood at 2.26.

Consider `CCCCCCCC[N+]1=C(C)C(C)(C)c2ccccc21.[I-]`, for which the MIC in the series on Candida albicans came out at 1000 µg/mL; in series [1], 62.5 µg/mL; against Saccharomyces cerevisiae, 62.5 µg/mL. Moreover, the logP in series [2] (read-out: logP) was 2.77.

In the case of `CCCCCCCCC[N+]1=C(C)C(C)(C)c2ccccc21.[I-]`, the MIC with Candida albicans came out at 1000 µg/mL; in series [1], 31.3 µg/mL; against Saccharomyces cerevisiae it was 31.3 µg/mL. The logP in series [2] (read-out: logP) is 3.27.

Consider `CCCCCCCCCC[N+]1=C(C)C(C)(C)c2ccccc21.[I-]`, for which the results for the MIC (in the series on Candida albicans; in series [1]; against Saccharomyces cerevisiae) were 500 µg/mL, 15.6 µg/mL and 15.6 µg/mL, respectively. For the same compound, in series [2] (read-out: logP), the logP was determined as 3.78.

Take `CC1=[N+](Cc2ccccc2)c2ccccc2C1(C)C.[Br-]`: the MIC (in the series with Candida albicans; in series [1]; with Saccharomyces cerevisiae) was 1000 µg/mL each time. Besides, the logP in series [2] (read-out: logP) was determined as 0.904.

As for `CC1=[N+](CCCCS(=O)(=O)[O-])c2ccccc2C1(C)C`, the MIC (in the series on Candida albicans; in series [1]; in the series with Saccharomyces cerevisiae) was 1000 µg/mL (≈ 3.39 mM) each time. For the same compound, the logP in series [2] is -4.114.

Regarding `CC1=Nc2ccccc2C1(C)C`, the MIC turned out to be 500 µg/mL (≈ 3.14 mM) in the series on Candida albicans, 250 µg/mL (≈ 1.57 mM) in series [1] and 1000 µg/mL (≈ 6.28 mM) with Saccharomyces cerevisiae. In addition, the logP in series [2] (read-out: logP) amounted to 3.29.

For `Cc1sc2ccccc2[n+]1C.[I-]`, the MIC in the series on Candida albicans amounted to 1000 µg/mL; in series [1] it was 500 µg/mL; in the series with Saccharomyces cerevisiae, 500 µg/mL. For the same compound, the logP in series [2] (read-out: logP) was -1.08.

With `CC[n+]1c(C)sc2ccccc21.[I-]`, the figures for the MIC (with Candida albicans; in series [1]; with Saccharomyces cerevisiae) were 1000 µg/mL, 250 µg/mL and 500 µg/mL, respectively. The logP in series [2] (read-out: logP) was -0.701.

Take `CCC[n+]1c(C)sc2ccccc21.[I-]`: the MIC in the series on Candida albicans was determined as 1000 µg/mL; in series [1], 250 µg/mL; in the series with Saccharomyces cerevisiae it was 250 µg/mL. Moreover, the logP in series [2] (read-out: logP) is -0.199.

As to `CCCC[n+]1c(C)sc2ccccc21.[Br-]`, the minimal inhibitory concentration (MIC) against Candida albicans is 1000 µg/mL; in series [1] it was 250 µg/mL; in the series with Saccharomyces cerevisiae, 250 µg/mL. For the same compound, the logP in series [2] (read-out: logP) came to 0.36.

Regarding `CCCCC[n+]1c(C)sc2ccccc21.[Br-]`, the MIC turned out to be 1000 µg/mL in the series on Candida albicans, 250 µg/mL in series [1] and 62.5 µg/mL in the series on Saccharomyces cerevisiae. Besides, in series [2] (read-out: logP), the logP is 1.25.

For the compound `CCCCCC[n+]1c(C)sc2ccccc21.[Br-]`, the minimal inhibitory concentration (MIC) came to 1000 µg/mL in the series with Candida albicans, 250 µg/mL in series [1] and 62.5 µg/mL in the series with Saccharomyces cerevisiae. Moreover, the logP in series [2] (read-out: logP) was found to be 1.37.

Consider `CCCCCCC[n+]1c(C)sc2ccccc21.[Br-]`, for which the MIC against Candida albicans was 1000 µg/mL; in series [1] it was 125 µg/mL; against Saccharomyces cerevisiae, 31.3 µg/mL. Besides, the logP in series [2] (read-out: logP) came out at 1.88.

As for `CCCCCCCC[n+]1c(C)sc2ccccc21.[Br-]`, the MIC against Candida albicans worked out at 1000 µg/mL; in series [1], 62.5 µg/mL; in the series on Saccharomyces cerevisiae, 15.6 µg/mL. Also, the logP in series [2] (read-out: logP) came out at 2.38.

For `CCCCCCCCC[n+]1c(C)sc2ccccc21.[Br-]`, the results for the MIC (with Candida albicans; in series [1]; against Saccharomyces cerevisiae) were 500 µg/mL, 31.3 µg/mL and 7.8 µg/mL, respectively. The log partition coefficient (logP) in series [2] (read-out: logP) is 2.89.

In the case of `CCCCCCCCCC[n+]1c(C)sc2ccccc21.[Br-]`, the MIC with Candida albicans is 250 µg/mL; in series [1], 7.8 µg/mL; in the series with Saccharomyces cerevisiae, 3.9 µg/mL. Moreover, in series [2] (read-out: logP), the logP was found to be 3.39.

As for `Cc1sc2ccccc2[n+]1Cc1ccccc1.[Br-]`, the MIC (against Candida albicans; in series [1]; in the series on Saccharomyces cerevisiae) was 1000 µg/mL each time. The logP in series [2] (read-out: logP) amounted to 0.517.

As for `Cc1sc2ccccc2[n+]1CCCS(=O)(=O)[O-]`, the MIC (with Candida albicans; in series [1]; in the series on Saccharomyces cerevisiae) was 1000 µg/mL (≈ 3.69 mM) each time. Also, in series [2], the logP is -4.576.

Take `Cc1sc2ccccc2[n+]1CCCCS(=O)(=O)[O-]`: the MIC (with Candida albicans; in series [1]; in the series on Saccharomyces cerevisiae) was 1000 µg/mL (≈ 3.5 mM) in each case. This compound also displayed a logP in series [2] of -4.411.

With `Cc1nc2ccccc2s1`, the MIC came to 1000 µg/mL (≈ 6.7 mM) against Candida albicans, 250 µg/mL (≈ 1.68 mM) in series [1] and 1000 µg/mL (≈ 6.7 mM) against Saccharomyces cerevisiae. Further, in series [2] (read-out: logP), the logP is 2.08.

For the compound `C[C@@H]1[C@H](O)[C@@H](C)/C=C/C=C/C=C/C=C/C=C/C=C/C=C/[C@H](O[C@@H]2O[C@H](C)[C@@H](O)[C@H](N)[C@@H]2O)C[C@@H]2O[C@](O)(C[C@@H](O)C[C@@H](O)[C@H](O)CC[C@@H](O)C[C@@H](O)CC(=O)O[C@H]1C)C[C@H](O)[C@H]2C(=O)O` [AMPHOTERICIN B], the MIC (against Candida albicans; in series [1]; in the series on Saccharomyces cerevisiae) was 0.49 µg/mL (≈ 0.00053 mM) in each case.

With `c1ccc2[nH]c(-c3cscn3)nc2c1` [THIABENDAZOLE], the minimal inhibitory concentration (MIC) was found to be 1000 µg/mL (≈ 4.97 mM) against Candida albicans, 31.2 µg/mL (≈ 0.155 mM) in series [1] and 1000 µg/mL (≈ 4.97 mM) in the series with Saccharomyces cerevisiae.

The record behind these values is ChEMBL document CHEMBL2390829, “N-alkylated 2,3,3-trimethylindolenines and 2-methylbenzothiazoles. Potential lead compounds in the fight against Saccharomyces cerevisiae infections” (Eur J Med Chem, 2013).
